# Measured values as given in ChEMBL document CHEMBL5674882, “Benzolactam-related compounds promote apoptosis of HIV-infected human cells via protein kinase C-induced HIV latency reversal” (J Biol Chem, 2019).
# Calls of active or inactive are those of the source. The calls are words filed in the database; no cut-off is given here.
# What was measured:
# [1] = molecular target: T1, Protein kinase C (PKC) (Homo sapiens) (UniProt O94806+P41743+P17252+P05129+Q05655+P05771+Q05513+Q02156+P24723+Q15139+Q04759); assay: Activation of PKC in human J-Lat 10.6 cells infected with latent HIV-1 assessed as reversal of HIV-1 latency by measuring increase of GFP-positive cells at 100 to 400 nM in presence of 10 nM Panobinostat incubated for 24 hrs by flow cytometry; format: cell-based; conditions: filed as activator, dose 100-400 nM
# Protein kinase C (PKC) = assay: Activation of PKC in human J-Lat 6.3 cells infected with latent HIV-1 assessed as reversal of HIV-1 latency by measuring increase of GFP-positive cells at 1 to 10000 nM incubated for 24 hrs by flow cytometry; format: cell-based
# Procedure, shortened: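 J-Lat 10.6 or J-Lat 6.3 cells (5 × 10^5 cells/ml) incubated 24 h with graded drug concentrations; % GFP-positive cells determined by flow cytometry. Means ± S.D. of three independent experiments.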
# [2] = Toxicity in human U-937 cells assessed as reduction in cell viability after 48 hrs by WST8 assay; format: cell-based
# Procedure, shortened: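 Parental, uninfected lines (A3.01 for ACH-2, U937 for U1) at 5 × 10^5 cells/ml cultured with or without drug. Viable cells read at 48 h (day 2) and expressed as % of untreated control. CC50 taken as the concentration lowering viability by 50%.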
# [3] = molecular target: T1, Protein kinase C (PKC) (Homo sapiens); assay: Synergistic activation of PKC in CD4+ T-cells purified from HIV-infected patient assessed as increase in transcription of HIV mRNA at 5 uM incubated for 24 hrs in presence of 1 uM JQ1 by qRT-PCR method; format: cell-based; conditions: CD4+ T cell, filed as activator
# Procedure, shortened: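 CD4+ T-cells purified from PBMC of patients on cART for at least 5 years with plasma viral load <20 copies/ml. Cells plated at 2.5 × 10^6 cells/ml and treated 24 h, alone or with 1 μm JQ1. Intracellular HIV RNA measured by qRT-PCR against a plasmid standard curve, normalised per ng input RNA, relative to untreated cells. Synergy assessed by Bliss independence model.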
# [4] = Toxicity in human CD4+ T-cells assessed as elevation of supernatant cytokine concentrations of IL-5 incubated for 24 hrs by bead-based immunoassay; conditions: cd4+ t cell
# Procedure, shortened: (§1)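 Purified CD4+ T-cells from healthy donors treated 24 h with 1 μm drug, 1 μm JQ1, or the combination. IL-2, IL-5, IL-6, IL-13, TNFα and IFN-γ in supernatants measured by flow-cytometry bead-based Th1/Th2 immunoassay. Run in duplicate.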
# [5] = molecular target: T1, Protein kinase C (PKC) (Homo sapiens); assay: Synergistic activation of PKC in human U1 cells infected with latent HIV-1 assessed as reversal of HIV-1 latency by measuring increase in p24 antigen level at 25 nM incubated for 48 hrs in presence of 100 nM JQ1 by chemiluminescent enzyme immunoassay relative to compound alone; format: cell-based; conditions: filed as activator
# Procedure, shortened: (§2)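 U1 cells at 5 × 10^5 cells/ml incubated 48 h with test agent alone or plus 100 nm JQ1. Supernatant p24 antigen quantified by automated immunoassay. Fold reactivation computed versus the same agent without JQ1. Mean ± S.D. of three independent experiments.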
# [6] = Toxicity in human CD4+ T-cells assessed as elevation of supernatant cytokine concentrations of IL-6 incubated for 24 hrs by bead-based immunoassay; conditions: cd4+ t cell; procedure, shortened: as §1
# CD4+ T cell = assay: Induction of apoptosis in CCL19-induced human CD4+ T-cells infected with latent HIV-1 assessed as caspase-3 activation at 1 uM incubated for 48 hrs by FACS; format: functional, cell-based
# Procedure, shortened: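 Latency model: healthy-donor CD4+ T-cells given 100 nM CCL19 for 2 days, infected with HIV-1 NL4-3, kept 5 days in IL-2. Stimulated 2 days with 1 µM drug or 100 nM PMA plus 2 µM ionomycin. Cells fixed and permeabilized, co-stained with anti-p24 and anti-active caspase-3 mAbs; active caspase-3 read by flow cytometry separately in p24+ and p24− cells. Two donors.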
# U1 [7] = assay: Induction of apoptosis in human U1 cells at 1 uM incubated for 48 hrs after pre-incubated for 2 hrs with 20 uM caspase inhibitor Q-VD-Oph by propidium iodide/annexin-V staining based flow cytometry; format: functional, cell-based
# Procedure, shortened: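 ACH-2 or U1 cells pretreated 2 h with 20 µM pan-caspase inhibitor Q-VD-Oph, then exposed to 1 µM compound for 48 h. Annexin-V/PI staining by flow cytometry; apoptotic proportions compared with and without Q-VD-Oph. Mean ± S.D.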
# [8] = molecular target: T1, Protein kinase C (PKC) (Homo sapiens); assay: Activation of PKC in CCL19-induced human CD4+ T-cells infected with latent HIV-1 assessed as reversal of HIV-1 latency by measuring increase in p24 antigen level at 1 uM incubated for 48 hrs by chemiluminescent enzyme immunoassay; format: cell-based; conditions: CD4+ T cell, filed as activator
# U1 [9] = assay: Induction of apoptosis in human U1 cells assessed as caspase-3 activation at 1 uM incubated for 24 hrs by flow cytometry (reference value: 1.86%); format: functional
# Procedure, shortened: (§3)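 Cells fixed in 1% paraformaldehyde, permeabilized, stained 30 min on ice with anti-active caspase-3 mAb, and analysed by flow cytometry. Three independent experiments.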
# [10] = Toxicity in human CD4+ T-cells assessed as increase in dead cells at 1 uM in presence of JQ1; format: cell-based; conditions: cd4+ t cell
# Procedure, shortened: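 Primary cells exposed 24 h to 1 μm drug, 1 μm JQ1, or both (1 μm each). Dead cells scored by propidium iodide staining.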
# [11] = Toxicity in human CD4+ T-cells assessed as elevation of supernatant cytokine concentrations of IL-13 incubated for 24 hrs in presence of JQ1 by bead-based immunoassay; conditions: cd4+ t cell; procedure, shortened: as §1
# J-Lat 6.3 = assay: Induction of apoptosis in human J-Lat 6.3 cells assessed as caspase-3 activation at 1 uM incubated for 24 hrs by flow cytometry (reference value: 2.43%); format: functional; procedure, shortened: as §3
# [12] = molecular target: T1, Protein kinase C (PKC) (Homo sapiens); assay: Activation of PKC in human J-Lat 6.3 cells infected with latent HIV-1 assessed as reversal of HIV-1 latency by measuring increase of GFP-positive cells at 10 uM in presence of PKC alpha/beta inhibitor Go-6976 incubated for 24 hrs by flow cytometry; format: cell-based
# Procedure, shortened: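 J-Lat 6.3 cells pretreated 3 h with a PKC inhibitor: Gö 6983 1 µM, Gö 6976 1 µM, GF 109203X 1 µM, PKCθ/δ inhibitor 10 µM, or Rottlerin 1 µM. Then exposed to 10 µM compound for 24 h; GFP-positive cells counted by flow cytometry. Mean ± S.D.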
# [13] = molecular target: T1, Protein kinase C (PKC) (Homo sapiens); assay: Synergistic activation of PKC in human U1 cells infected with latent HIV-1 assessed as reversal of HIV-1 latency by measuring increase in p24 antigen level at 50 nM incubated for 48 hrs in presence of 100 nM JQ1 by chemiluminescent enzyme immunoassay relative to compound alone; format: cell-based; conditions: filed as activator; procedure, shortened: as §2
# [14] = molecular target: T1, Protein kinase C (PKC) (Homo sapiens); assay: Activation of PKC CD4+ T-cells purified from HIV-infected patient assessed as increase in transcription of HIV mRNA at 1 uM incubated for 24 hrs by qRT-PCR method; format: cell-based; conditions: CD4+ T cell, filed as activator
# Procedure, shortened: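 CD4+ T-cells purified from PBMC of eight cART-treated HIV+ patients (cART ≥5 years, plasma viral load <20 copies/ml), plated at 2.5 × 10^6 cells/ml and treated 24 h. Total RNA extracted; HIV RNA quantified by qRT-PCR against a plasmid standard curve, normalized per ng input RNA, and expressed as fold over untreated cells. Medians of eight individuals; Mann-Whitney U test.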
structure (smiles),measurement,setting,value
CCCCCCCCCCc1ccc2c(c1)N(C)[C@@H](C(C)C)C(=O)N[C@H](CO)C2,Activity,[1],Active
same,EC50,Protein kinase C (PKC),6.3 µM
same,CC50 at 48 h,[2],61.2 µM
same,fold change (FC),[3],13.4
same,Activity,[4],Toxic
same,fold change (FC),[5],22.9
same,Activity,[6],Toxic
same,Activity,CD4+ T cell,Active
same,Activity,U1 [7],inactive
same,Activity,[8],Active
same,Activity,U1 [9],7.7%
same,Activity,[10],Non-Toxic
same,Activity,[11],Non-Toxic
same,Activity,J-Lat 6.3,21.9%
same,Activity,[12],inactive
same,fold change (FC),[13],4.5
same,Activity,[14],Active
